Measured values published in ChEMBL document CHEMBL4038305, “Benzoxaborole Antimalarial Agents. Part 5. Lead Optimization of Novel Amide Pyrazinyloxy Benzoxaboroles and Identification of a Preclinical Candidate” (J Med Chem, 2017).

Key:
Plasmodium berghei = experiment: Antimalarial activity against Plasmodium berghei infected in Swiss Webster mouse assessed as mouse survival rate at 0.3 mg/kg administered once daily via oral gavage for 4 consecutive days beginning 1 hr after infection measured on day 6 post infection relative to control; format: functional
Summary of the method: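 Mice given an intraperitoneal injection of P. berghei-infected erythrocytes taken from a previously infected animal. Oral dosing once daily for 4 consecutive days, starting 1 h after infection. Vehicle: polyethylene glycol 300/propylene glycol/water (weight ratio 55/25/20). Percent survival recorded daily from day 4 to day 20. Chloroquine 30 mg/kg and vehicle-only groups served as controls.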

Lymphocyte [1] = experiment: Genotoxicity in human lymphocytes assessed as increase in frequency of micronucleated cells at 355.15 ug/mL after 28 hrs in absence of rat liver S9 fraction by micronucleus assay (reference value: 0.74%); format: toxicity, cell-based
Lymphocyte [2] = experiment: Genotoxicity in human lymphocytes assessed as replication index at 80 ug/mL after 28 hrs in absence of rat liver S9 fraction by micronucleus assay relative to control; format: toxicity, cell-based
Summary of the method: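 Human lymphocytes exposed for 3 h with or without rat liver S9, or 28 h without S9, with 1% DMSO as vehicle control. Replication index = (binucleated + 2 × multinucleated cells)/total cells. Cytotoxicity (%) = 100 − (RI treated/RI vehicle) × 100.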

Salmonella typhimurium [3] = experiment: Genotoxicity in Salmonella typhimurium TA98 assessed as number of revertants per plate at 1.5 ug/plate in presence of rat liver S9 fraction by Ames test (reference value: 19 +/- 8); format: toxicity; conditions: salmonella enterica subsp. enterica serovar typhimurium
Salmonella typhimurium [4] = experiment: Genotoxicity in Salmonella typhimurium TA1535 assessed as number of revertants per plate at 1500 ug/plate in presence of rat liver S9 fraction by Ames test (reference value: 10); format: toxicity; conditions: salmonella enterica subsp. enterica serovar typhimurium
Rattus norvegicus = experiment: Genotoxicity in rat assessed as change in polychromatic erythrocytes in bone marrow at 2000 mg/kg administered via oral gavage measured after 24 hrs post dose by micronucleus assay relative to control; format: toxicity, organism-based; conditions: in vivo
Plasmodium falciparum = experiment: Antimalarial activity against intraerythrocytic stage of Plasmodium falciparum assessed as parasite reduction ratio at 10 times IC50 preincubated for 24 hrs followed by [3H]-hypoxanthine addition measured after 24 hrs by scintillation counting method; format: functional
Summary of the method: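 In vitro P. falciparum parasite reduction ratio assay run at 10×, 30× and 100× IC50. Derived parameters: lag phase (time to maximal killing), PRR (parasites killed per life cycle) and PCT99.9% (time to clear 99.9% of the initial parasite population).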

Escherichia coli [5] = experiment: Genotoxicity in Escherichia coli WP2uvrA assessed as number of revertants per plate at 5 ug/plate in presence of rat liver S9 fraction by Ames test (reference value: 42 +/- 6); format: toxicity
Escherichia coli [6] = experiment: Genotoxicity in Escherichia coli WP2uvrA assessed as number of revertants per plate at 5 ug/plate in absence of rat liver S9 fraction by Ames test (reference value: 45 +/- 9); format: toxicity
Salmonella typhimurium [7] = experiment: Genotoxicity in Salmonella typhimurium TA1537 assessed as number of revertants per plate at 1500 ug/plate in absence of rat liver S9 fraction by Ames test (reference value: 19 +/- 9); format: toxicity; conditions: salmonella enterica subsp. enterica serovar typhimurium

Row | SMILES | survival at 0.3 mg/kg (Plasmodium berghei) | Activity (Lymphocyte [1]) | Activity (Lymphocyte [2]) | Activity (Salmonella typhimurium [3]) | Activity (Salmonella typhimurium [4]) | Activity (Rattus norvegicus) | log(ratio) (Plasmodium falciparum) | Activity (Escherichia coli [5]) | Activity (Escherichia coli [6]) | Activity (Salmonella typhimurium [7])
1 | Cc1c(Oc2cnc(C(=O)NC(C)CO)cn2)ccc2c1B(O)OC2 (stereo not given) | 20% |  |  |  |  |  |  |  |  | 
2 | Cc1c(Oc2cnc(C(=O)N3CC(C)(O)C3)cn2)ccc2c1B(O)OC2 |  | 0.95% | 7% | 20 | 10 | -4% | 4.1 | 37 | 35 | 10
